ChEMBL document CHEMBL1122682, “Synthesis of potent heptapeptide analogues of cholecystokinin” (1984)
*1 amine or outer side, *2 acyl side, *3 side chain or, on linkers, in order; H or OH if unused. Where a SMILES comes first, the peptide text is derived from it. [ ]: non-standard residue; d: D form. X1 = O=C([C@@H]1C[C@@H](OS(=O)(=O)O)CN1[*:1])[*:2]; Thr(SO3H) = C[C@@H](OS(=O)(=O)O)[C@H](N)C(=O)O; sY = N[C@@H](Cc1ccc(OS(=O)(=O)O)cc1)C(=O)O

What was measured:
Type in all cases: functional
Rattus norvegicus = assay: Compound was evaluated for (in vivo) gastrin like activity measured on perfused rat stomach after intravenous administration
Procedure, shortened: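 Male Wistar rats (~250 g), perfused stomach; peptides given iv in physiological saline at 10, 20, 40, 80, 160 and 320 ng; secreted HCl measured by conductometric titration. Pentagastrin standard at 10–80 ng, taken as 100%. Relative potency expressed as a percentage; 10 animals per compound; detection limit 1–2% of pentagastrin.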

Oryctolagus cuniculus = organism: Oryctolagus cuniculus; assay: Compound was evaluated for cholecystokinin activity measured in isolated rabbit gallbladder strips (in vitro)
Procedure, shortened: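 Tension changes recorded with a force-displacement transducer. Dose-response curves were run for CCK-8 and each analogue, with five determinations per compound. ED50 and maximal response came from direct observation and a Dowd-Riggs linear transformation. Activity is relative to CCK-8 (100%), reported as mean ± SEM.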

Mus musculus [1] = assay: Anticonvulsive activity against picrotoxin-induced (6 mg/kg sc) convulsions in mice, time of death
Procedure, shortened: (§1)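 Male CFLP mice (25–35 g), 10 per group. Peptides in physiological saline given ip at 0.8 μmol/kg (1 mg/kg for CCK-8) 10 min before picrotoxin 6 mg/kg sc. Latency to first tonic seizure and time of death recorded over 60 min; a score of 60 is given if neither occurs. Percentage prolongation of mean saline-control latency is expressed relative to CCK-8. Student's t test vs saline controls.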

Mus musculus [2] = assay: Anticonvulsive potency against picrotoxin induced (6 mg/kg sc) convulsions in mice, first tonic seizure; procedure, shortened: as §1

## CSCC[C@H](NC(=O)[C@H](Cc1ccc(O)cc1)NC(C)=O)C(=O)NCC(=O)N[C@@H](Cc1c[nH]c2ccccc12)C(=O)N[C@@H](CCSC)C(=O)N1C[C@H](OS(=O)(=O)[O-])C[C@H]1C(=O)N[C@@H](Cc1ccccc1)C(N)=O.[Na+] (Ac-YMGWM[X1]F-NH2)
Rattus norvegicus
  Activity: 0%
Oryctolagus cuniculus
  Activity: 0.3%

## CSCC[C@H](NC(=O)[C@H](Cc1ccc(O)cc1)NC(C)=O)C(=O)NCC(=O)N[C@@H](Cc1c[nH]c2ccccc12)C(=O)N[C@@H](CCSC)C(=O)N[C@H](C(=O)N[C@@H](Cc1ccccc1)C(N)=O)[C@@H](C)OS(=O)(=O)[O-].[Na+] (Ac-YMGWM[Thr(SO3H)]F-NH2)
Rattus norvegicus
  Activity: 25%
Oryctolagus cuniculus
  Activity: 0.2%

## CSCC[C@H](NC(=O)[C@H](Cc1c[nH]c2ccccc12)NC(=O)[C@@H](C)NC(=O)[C@H](CCSC)NC(=O)[C@H](Cc1ccc(OS(=O)(=O)[O-])cc1)NC(C)=O)C(=O)N[C@@H](CC(=O)O)C(=O)N[C@@H](Cc1ccccc1)C(N)=O.[Na+]
Rattus norvegicus
  Activity: 0%
Mus musculus [1]
  Activity: 115%
Oryctolagus cuniculus
  Activity: 40%
Mus musculus [2]
  Activity: 100%

## CSCC[C@H](NC(=O)[C@H](Cc1ccc(OS(=O)(=O)O)cc1)NC(=O)[C@@H](N)CC(=O)O)C(=O)NCC(=O)N[C@@H](Cc1c[nH]c2ccccc12)C(=O)N[C@@H](CCSC)C(=O)N[C@@H](CC(=O)O)C(=O)N[C@@H](Cc1ccccc1)C(N)=O [SINCALIDE]
Rattus norvegicus
  Activity: 0%
Mus musculus [1]
  Activity: 100%
Oryctolagus cuniculus
  Activity: 100%
Mus musculus [2]
  Activity: 100%

## CSCC[C@H](NC(=O)[C@H](Cc1ccc(OS(=O)(=O)[O-])cc1)NC(C)=O)C(=O)NCC(=O)N[C@@H](Cc1c[nH]c2ccccc12)C(=O)N[C@H](CCSC)C(=O)N[C@@H](CC(=O)O)C(=O)N[C@@H](Cc1ccccc1)C(N)=O.[Na+]
Rattus norvegicus
  Activity: 0%
Mus musculus [1]
  Activity: 0%
Oryctolagus cuniculus
  Activity: 0.6%
Mus musculus [2]
  Activity: 21%

## CSCC[C@H](NC(=O)[C@H](Cc1ccc(OS(=O)(=O)[O-])cc1)NC(C)=O)C(=O)NCC(=O)N[C@@H](Cc1c[nH]c2ccccc12)C(=O)N[C@@H](CCSC)C(=O)N[C@@H](COS(=O)(=O)[O-])C(=O)N[C@@H](Cc1ccccc1)C(N)=O.[Na+].[Na+]
Rattus norvegicus
  Activity: 0%
Mus musculus [1]
  Activity: 121%
Oryctolagus cuniculus
  Activity: 190%
Mus musculus [2]
  Activity: 66%

## CSCC[C@H](NC(=O)[C@H](Cc1ccc(OS(=O)(=O)[O-])cc1)NC(C)=O)C(=O)NCC(=O)N[C@@H](Cc1c[nH]c2ccccc12)C(=O)N[C@@H](CCSC)C(=O)N1C[C@H](OS(=O)(=O)[O-])C[C@H]1C(=O)N[C@@H](Cc1ccccc1)C(N)=O.[Na+].[Na+] (Ac-[sY]MGWM[X1]F-NH2)
Rattus norvegicus
  Activity: 0%
Mus musculus [1]
  Activity: 121%
Oryctolagus cuniculus
  Activity: 300%
Mus musculus [2]
  Activity: 79%

## CSCC[C@H](NC(=O)[C@H](Cc1ccc(OS(=O)(=O)[O-])cc1)NC(C)=O)C(=O)NCC(=O)N[C@H](Cc1c[nH]c2ccccc12)C(=O)N[C@@H](CCSC)C(=O)N[C@@H](CC(=O)O)C(=O)N[C@@H](Cc1ccccc1)C(N)=O.[Na+]
Rattus norvegicus
  Activity: 0%
Mus musculus [1]
  Activity: 45%
Oryctolagus cuniculus
  Activity: 0.7%
Mus musculus [2]
  Activity: 65%

## CSCC[C@H](NC(=O)[C@H](Cc1ccc(OS(=O)(=O)[O-])cc1)NC(C)=O)C(=O)NCC(=O)N[C@@H](Cc1c[nH]c2ccccc12)C(=O)N[C@@H](CCSC)C(=O)N[C@H](C(=O)N[C@@H](Cc1ccccc1)C(N)=O)[C@@H](C)OS(=O)(=O)[O-].[Na+].[Na+] (Ac-[sY]MGWM[Thr(SO3H)]F-NH2)
Rattus norvegicus
  Activity: 0%
Mus musculus [1]
  Activity: 115%
Oryctolagus cuniculus
  Activity: 166%
Mus musculus [2]
  Activity: 146%

## H-GWMDF-NH2
Rattus norvegicus
  Activity: 100%
Mus musculus [1]
  Activity: 38%
Oryctolagus cuniculus
  Activity: 0%
Mus musculus [2]
  Activity: 62%

## CSCC[C@H](NC(=O)[C@H](Cc1ccc(O)cc1)NC(C)=O)C(=O)NCC(=O)N[C@@H](Cc1c[nH]c2ccccc12)C(=O)N[C@@H](CCSC)C(=O)N[C@@H](COS(=O)(=O)[O-])C(=O)N[C@@H](Cc1ccccc1)C(N)=O.[Na+]
Rattus norvegicus
  Activity: 40%
Oryctolagus cuniculus
  Activity: 0.3%
